As usually defined, the IC50 is the concentration that gives 50% inhibition.

From ChEMBL document CHEMBL4007433, “Design, synthesis, biological evaluation and molecular modeling study of novel macrocyclic bisbibenzyl analogues as antitubulin agents” (Eur J Med Chem, 2017) come the findings set out here.

Counter-ions that a name gives are not always drawn. Active and inactive are the calls of the source. No cut-off for these calls is given here.

One assay deals with PC-3. Kind of assay: Antiproliferative activity against paclitaxel-resistant human PC3 cells after 48 hrs by MTT assay. Particulars: PC-3, 48 h. The assay is classed as functional, cell-based.
A further assay concerns K562. The experiment in a line: Antiproliferative activity against human K562 cells after 48 hrs by MTT assay. The assay is classed as functional, cell-based. Particulars: K562, 48 h. A general note: Formazan colour is commonly taken as a measure of viable cells.
Assay [1] is described as follows: Antiproliferative activity against human HCC1428 cells after 48 hrs by MTT assay. The format is functional, cell-based. Particulars: HCC1428, 48 h.
Another assay deals with HeLa. Kind of assay: Antiproliferative activity against human HeLa cells after 48 hrs by MTT assay. The assay is classed as functional, cell-based.
A further assay has as its system HT-29. The experiment in a line: Antiproliferative activity against human HT-29 cells after 48 hrs by MTT assay. The assay is classed as functional, cell-based. Particulars: HT-29, 48 h.
The species named for assay [2] is Homo sapiens. The experiment in a line: Inhibition of alpha-tubulin polymerization in human HCC1428 cells at 3 uM after 24 hrs by confocal microscopic method. The assay is classed as cell-based. The method in brief:
(§1)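 HCC1428 cells grown on glass coverslips and treated 24 h; 1 µM vincristine and DMSO as controls. Fixed in cold methanol/acetone (1:1) 5 min, then blocked 20 min in 3% goat serum with 0.1% Triton X-100. Stained with mouse anti-α-tubulin and a FITC secondary, DAPI 4 µg/mL 15 min. Imaged by confocal microscopy; three independent experiments.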

The species named for assay [3] is Homo sapiens. The experiment in a line: Inhibition of alpha-tubulin polymerization in human HCC1428 cells at 6 to 10 uM after 24 hrs by confocal microscopic method. The format is cell-based. The method in brief: as §1
The species named for assay [4] is Bos taurus. Kind of assay: Inhibition of bovine brain tubulin polymerization at 5 uM measured every 1 min for 1 hr by spectrophotometric method. The method in brief:
(§2)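 Bovine brain tubulin (>97% pure) in G-PEM buffer (80 mM PIPES, 0.5 mM EGTA, 1.0 mM GTP, pH 6.9) with 0.1% DMSO, set up at 4 °C with or without compound, using a commercial HTS kit. Vincristine and taxol at 5 µM as controls. Polymerization followed by A340 every 1 min for 1 h at 37 °C.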

Assay [5] is filed under the species Homo sapiens. The experiment in a line: Inhibition of alpha-tubulin polymerization in human HCC1428 cells at 1 uM after 24 hrs by confocal microscopic method. The format is cell-based. The method in brief:
as §1

Assay [6] is described as follows: Cell cycle arrest in human HCC1428 cells assessed as accumulation at S phase at 1 uM after 24 hrs by propidium iodide staining based flow cytometry (reference value: 24.46%). The assay is classed as functional. A general note: In flow cytometry, cells or beads pass a laser one at a time.
A short description of assay [7]: Cell cycle arrest in human HCC1428 cells assessed as accumulation at G1 phase at 1 uM after 24 hrs by propidium iodide staining based flow cytometry (reference value: 62.61%). The assay is classed as functional.
In assay [8] the test system is HCC1428. Kind of assay: Antiproliferative activity against human HCC1428 cells at 1 uM […] by RTCA. The format is functional, cell-based. The method in brief:
(§3)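 Real-time impedance (xCELLigence RTCA DP) monitoring of HCC1428 cells plated at 2000 cells/well in E-plate 16. Cells kept in RPMI-1640 with 2% FBS at 37 °C, 5% CO2 throughout. Growth curves recorded over 84 h of compound exposure. Representative of three independent experiments.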

A short description of assay [9]: Cell cycle arrest in human HCC1428 cells assessed as accumulation at G2/M phase at 1 uM after 24 hrs by propidium iodide staining based flow cytometry (reference value: […]%). The format is functional.
The nature of assay [10]: Cell cycle arrest in human HCC1428 cells assessed as accumulation at S phase at 3 uM after 24 hrs by propidium iodide staining based flow cytometry (reference value: 24.46%). The format is functional.
For assay [11], the species on record is Homo sapiens. The experiment in a line: Inhibition of alpha-tubulin polymerization in human HCC1428 cells at 3 to 6 uM after 24 hrs by confocal microscopic method. The format is cell-based. An outline of the steps:
as §1

Assay [12] is filed under the species Bos taurus. The experiment in a line: Inhibition of bovine brain tubulin polymerization at 5 to 10 uM measured every 1 min for 1 hr by spectrophotometric method. The method in brief:
as §2

A short description of assay [13]: Cell cycle arrest in human HCC1428 cells assessed as accumulation at G1 phase at 3 uM after 24 hrs by propidium iodide staining based flow cytometry (reference value: 62.61%). The format is functional.
A short description of assay [14]: Cell cycle arrest in human HCC1428 cells assessed as accumulation at G2/M phase at 6 uM after 24 hrs by propidium iodide staining based flow cytometry (reference value: […]%). The format is functional.
Assay [15] can be described thus: Cell cycle arrest in human HCC1428 cells assessed as accumulation at G1 phase at 6 uM after 24 hrs by propidium iodide staining based flow cytometry (reference value: 62.61%). The assay is classed as functional.
Assay [16] can be described thus: Cell cycle arrest in human HCC1428 cells assessed as accumulation at S phase at 6 uM after 24 hrs by propidium iodide staining based flow cytometry (reference value: 24.46%). The assay is classed as functional.
Assay [17] can be described thus: Cell cycle arrest in human HCC1428 cells assessed as accumulation at G2/M phase at 3 uM after 24 hrs by propidium iodide staining based flow cytometry (reference value: […]%). The format is functional.
Assay [18] deals with HCC1428. Kind of assay: Antiproliferative activity against human HCC1428 cells at 2 to 4 uM […] by RTCA. The assay is classed as functional, cell-based. The method in brief: as §3
Assay [19] concerns HCC1428. Kind of assay: Cell cycle arrest in human HCC1428 cells assessed as accumulation at G2/M phase after 24 hrs by propidium iodide staining based flow cytometry. The format is functional.

With `COc1cccc2c1C(=O)c1c(O)c3c(c(O)c1C2=O)C[C@@](O)(C(=O)CO)C[C@@H]3O[C@H]1C[C@H](N)[C@H](O)[C@H](C)O1` [DOXORUBICIN HYDROCHLORIDE], the IC50 in the assay with PC-3 was 16.9 µM; in the assay on K562, 0.57 µM; in [1] it was 1.77 µM; in the assay on HeLa, 1.23 µM; in the assay with HT-29 it was 1.76 µM.
For the compound `Oc1ccc2cc1Oc1ccc(cc1)CCc1cccc(O)c1Oc1ccc(cc1)CC2`, the IC50 came to 10.9 µM in the assay on PC-3; 8.52 µM with K562; 9.25 µM in [1]; 10.5 µM in the assay on HeLa; 7.57 µM with HT-29.
For the compound `Oc1ccc2cc1Oc1ccc(cc1)CCc1ccc(O)c(c1)Oc1cccc(c1)CC2`, the IC50 in the assay on PC-3 was found to be 13.4 µM; in the assay with K562, 7.02 µM; in assay [1] it was 10.7 µM; in the assay on HeLa it was 11.7 µM; in the assay with HT-29, 7.98 µM. In addition, in the assay filed under Homo sapiens [2], the inhibition result is “inactive”. Also, the inhibition entry in the assay filed under Homo sapiens [3] is “Active”.
`Oc1ccc2cc1Oc1ccc(cc1)CCc1ccc(O)c(c1)Oc1ccc(cc1O)CC2`: the IC50 in the assay on K562 worked out at 15.6 µM; in assay [1], 20.1 µM; in the assay on HeLa, 29.4 µM; in the assay with HT-29 it was 14.8 µM.
On the same counts, the results for `Oc1ccc2c(c1)CCc1ccc(O)c(c1)Oc1ccc(cc1)CCc1cccc(O)c1O2` are 14.1 µM, 10.8 µM, 15.9 µM and 7.98 µM.
`Oc1ccc2cc1Oc1cccc(c1)CCc1ccc(O)c(c1)Oc1ccc(cc1O)CC2`: the IC50 in the assay with K562 amounted to 10.9 µM; in assay [1], 19.5 µM; with HeLa, 19.5 µM; in the assay with HT-29 it was 12.4 µM.
In the case of `Oc1ccc2cc1Oc1ccc(cc1)/C=C\c1cccc(O)c1Oc1ccccc1CC2`, the IC50 stood at 19.2 µM in the assay with K562, 17.1 µM in assay [1], 21.9 µM with HeLa and 9.6 µM with HT-29.
Turning to `CC[C@]1(O)C[C@H]2CN(CCc3c([nH]c4ccccc34)[C@@](C(=O)OC)(c3cc4c(cc3OC)N(C=O)[C@H]3[C@@](O)(C(=O)OC)[C@H](OC(C)=O)[C@]5(CC)C=CCN6CC[C@]43[C@@H]65)C2)C1` [VINCRISTINE], the inhibition entry in the assay filed under Bos taurus [4] and in the assay listed under Homo sapiens [5] was “Active” throughout. The values for the Activity in assay [6], in [7] and in assay [9] were 6.96%, 4.15% and 88.89%, respectively. Further, the outcome with HCC1428 [8] was Active.
Regarding `CC(=O)O[C@H]1C(=O)[C@@]2(C)[C@H]([C@H](OC(=O)c3ccccc3)[C@]3(O)C[C@H](OC(=O)[C@H](O)[C@@H](NC(=O)c4ccccc4)c4ccccc4)C(C)=C1C3(C)C)[C@]1(OC(C)=O)CO[C@@H]1C[C@@H]2O`, in the assay filed under Bos taurus [4], the inhibition result is “inactive”.
Regarding `Oc1cc2ccc1Oc1cccc(c1)CCc1ccc(O)c(c1)Oc1ccc(cc1)CC2`, the IC50 in the assay with K562 was found to be 15.7 µM; in assay [1], 22.4 µM; in the assay with HeLa, 18.9 µM; in the assay on HT-29, 12.7 µM.
As to `Oc1cc2c(cc1O)Oc1c(O)cccc1CCc1ccc(cc1)Oc1cc(ccc1O)CC2`, the IC50 with PC-3 is 7.7 µM; with K562, 6.16 µM; in [1], 8.46 µM; with HeLa it was 10.4 µM; in the assay with HT-29 it was 7.51 µM.
Consider `Oc1ccc2cc1Oc1ccc(cc1)CCc1cccc(O)c1Oc1ccccc1CC2`, for which the IC50 with K562 was determined as 21.6 µM; in [1], 19 µM; in the assay with HeLa, 21.5 µM; in the assay on HT-29, 12.4 µM.
As to `Oc1cc2ccc1Oc1ccc(cc1)CCc1cccc(O)c1Oc1cccc(c1)CC2`, the IC50 was 6.06 µM in the assay with K562, 7.69 µM in [1], 15.8 µM in the assay with HeLa and 11.6 µM in the assay on HT-29.
Regarding `Oc1ccc2cc1Oc1ccc(cc1)CCc1cccc(O)c1Oc1ccc(cc1O)CC2`, the 50% inhibitory concentration (IC50) amounted to 24.9 µM in the assay on K562, 19.5 µM in assay [1], 27.4 µM in the assay with HeLa and 17 µM in the assay on HT-29.
For `Oc1ccc2cc1Oc1ccc(cc1)CCc1cc(O)c(c(O)c1)Oc1cccc(c1)CC2` the same measures were 29.9 µM, 25.2 µM, 28.3 µM and 20.1 µM.
Regarding `COc1cccc2c1Oc1cc(O)c(O)cc1CCc1ccc(O)c(c1)Oc1ccc(cc1)CC2`, the IC50 in the assay on PC-3 is 5.51 µM; in the assay on K562, 1.74 µM; in assay [1] it was 1.51 µM; with HeLa it was 2.61 µM; in the assay with HT-29, 1.98 µM. Further, the Activity in assay [10] is 23.66%; in assay [13] it was 38.6%; in assay [14], 85.34%; in assay [15], 3.54%; in assay [16], 11.12%; in [17], 37.7%. Also, the Activity result in the assay on HCC1428 [19] was “Dose-dependent effect”. Moreover, the inhibition entry in the assay listed under Homo sapiens [11] and in the assay filed under Bos taurus [12] was “Active” in each case. For the same compound, the outcome in the assay with HCC1428 [18] was Active.
`Oc1ccc2c(c1)CCc1ccc(O)c(c1)Oc1ccc(cc1O)CCc1cccc(O)c1O2`: the IC50 in the assay on K562 was found to be 25.3 µM; in assay [1], 22 µM; with HeLa it was 26.8 µM; in the assay with HT-29 it was 15.9 µM.
Regarding `Oc1ccc2cc1Oc1ccc(cc1)CCc1ccc(O)c(c1)Oc1ccc(cc1)CC2`, the IC50 in the assay with K562 came out at 10.2 µM; in assay [1], 15.3 µM; with HeLa, 22.7 µM; in the assay on HT-29, 11.5 µM.
